HGIII-sPLA2 inh: Blocks human group III sPLA2 activity; Q9NZ20; QFRET BODIPY PC-A2 liposome hydrolysis, fluorescence; inhibition, % at 12.2 µM; 370,000 compounds, 0.56% hits;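 active = inhibition above mean plus 3 SD of compounds lying within the high and low control bounds, cut at about 19% in these data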
TbMetRS inhib: Trypanosoma brucei MetRS inhibition | purified T. brucei MetRS, ATP depletion, Kinase-Glo luminescence | AID 624268 | 360,000 compounds, 0.4% hits | inhibition, % at 11.9 µM;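 active = inhibition above a per-plate cutoff of the control wells' mean inhibition plus 3 SD, cut at about 5.5% in these data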
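Measured by: Kinase-Glo luciferase luminescence reporting remaining unconsumed ATP. Material: purified T. brucei MetRS enzyme. Doses: 11.9 µM compound single dose, 0.9% DMSO. Medium: HEPES buffer containing pyrophosphatase, BSA, spermine, DTT. Times: 15 min preincubation, 2 h reaction, all 25 °C. Reagent: methionine, ATP and bulk E. coli tRNA.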
PLC-beta3 inh: inhibitors of human phospholipase C beta3. 370,000 compounds, 0.18% hits. AID 720704. inhibition, % at 12.2 µM. Purified PLC-beta3, fluorogenic substrate, fluorescence. Q01970; in the data active = inhibition above about 11%
PLC-gamma1 inh: PLC-gamma1 (human) inhibition, primary screen; 370,000 compounds, 0.84% hits; purified PLC-gamma1, fluorogenic substrate, fluorescence; inhibition, % at 12.2 µM; in the data active = inhibition above about 9.5%
Target sequence (P19174 whole entry, looked up): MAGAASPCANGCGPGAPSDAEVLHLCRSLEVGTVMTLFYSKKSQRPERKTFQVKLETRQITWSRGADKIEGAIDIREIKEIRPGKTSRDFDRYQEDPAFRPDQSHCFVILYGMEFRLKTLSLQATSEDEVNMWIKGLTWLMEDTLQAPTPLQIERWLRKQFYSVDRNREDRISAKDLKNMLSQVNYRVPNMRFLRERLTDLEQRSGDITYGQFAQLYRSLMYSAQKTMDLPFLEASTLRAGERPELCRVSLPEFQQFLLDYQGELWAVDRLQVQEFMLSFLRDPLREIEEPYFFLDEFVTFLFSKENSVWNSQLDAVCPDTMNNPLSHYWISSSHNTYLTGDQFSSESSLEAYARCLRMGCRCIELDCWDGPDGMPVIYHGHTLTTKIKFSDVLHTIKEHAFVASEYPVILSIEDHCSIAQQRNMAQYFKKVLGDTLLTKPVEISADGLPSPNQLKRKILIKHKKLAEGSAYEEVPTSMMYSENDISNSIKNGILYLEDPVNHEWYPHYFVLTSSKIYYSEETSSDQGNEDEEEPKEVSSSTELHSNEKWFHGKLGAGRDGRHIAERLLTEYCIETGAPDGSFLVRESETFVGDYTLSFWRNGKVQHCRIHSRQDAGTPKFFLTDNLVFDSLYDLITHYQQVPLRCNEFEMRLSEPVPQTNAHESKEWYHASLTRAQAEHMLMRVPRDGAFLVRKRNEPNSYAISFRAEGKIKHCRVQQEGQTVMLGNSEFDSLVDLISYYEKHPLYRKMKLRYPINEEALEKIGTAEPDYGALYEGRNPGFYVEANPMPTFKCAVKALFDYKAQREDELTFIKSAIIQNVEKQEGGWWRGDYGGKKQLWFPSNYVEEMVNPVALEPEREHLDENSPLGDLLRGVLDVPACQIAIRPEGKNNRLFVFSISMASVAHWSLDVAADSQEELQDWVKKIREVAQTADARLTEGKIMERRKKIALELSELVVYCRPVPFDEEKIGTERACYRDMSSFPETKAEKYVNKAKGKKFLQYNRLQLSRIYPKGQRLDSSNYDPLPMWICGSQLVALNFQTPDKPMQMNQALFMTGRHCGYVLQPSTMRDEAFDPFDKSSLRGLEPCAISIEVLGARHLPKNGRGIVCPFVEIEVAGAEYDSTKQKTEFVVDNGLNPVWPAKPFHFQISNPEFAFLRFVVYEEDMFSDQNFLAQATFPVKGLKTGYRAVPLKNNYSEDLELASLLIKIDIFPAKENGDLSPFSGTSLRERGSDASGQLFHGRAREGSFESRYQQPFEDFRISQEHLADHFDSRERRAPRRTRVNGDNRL
hGIII sPLA2 conf: human GIII-sPLA2 inhibition, confirmation | AID 743280 | recombinant hGIII-sPLA2, BODIPY PC-A2 QFRET fluorescence | shares compounds with HGIII-sPLA2 inh | inhibition, % at 12.2 µM | 2,000 compounds, 34% hits;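 active = mean inhibition across triplicates above the hit cutoff set in the earlier primary screen, cut at about 19% in these data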
BODIPY interf: counter-screen for HGIII-sPLA2 inhibitors: 535nm fluorescence interference; shares compounds with HGIII-sPLA2 inh; BODIPY FL product fluorescence interference, QFRET; inhibition, % at 12.2 µM; 2,000 compounds, 8.5% hits;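 active = average inhibition above the solvent-only control mean plus 3 SD, cut at about 6% in these data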
535nm interf DR: counter-screen for HGIII-sPLA2 inhibitors: 535nm fluorescence interference, dose response | shares compounds with HGIII-sPLA2 inh | BODIPY FL product fluorescence interference, cell-free | IC50, µM | 240 tested, under 10 active | AID 743455;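 active = IC50 at or below 10 µM; inactive = IC50 above 10 µM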
A number is an active result; 0 = inactive; - = no result given. Hits are enriched below; roughly 1.9% of the tested compounds scored in any of these assays.

SMILES | HGIII-sPLA2 inh | TbMetRS inhib | PLC-beta3 inh | PLC-gamma1 inh | hGIII sPLA2 conf | BODIPY interf | others
C=C(C)c1cccc(C(C)(C)NC(=O)Nc2ccccc2OCC)c1 | 21 | 0 | 0 | 0 | 0 | 0
CC(=O)c1cc(-c2cc(C(=O)O)cc([N+](=O)[O-])c2)c(=O)n2c1CCC2 | 0 | - | 0 | 0 | - | -
CCN1C(=O)C(CC(=O)Nc2ccc(OC)cc2)N(Cc2ccc(OC)c(OC)c2)C1=S (stereo not given) | 0 | 0 | 0 | 0 | - | -
Nc1ccc(Oc2cc(N)cc(Oc3ccccc3)c2)cc1 | 23 | 0 | 0 | 0 | 0 | 0
CC(C)c1ccc(C2NC(=S)NC3=C2C(=O)CCC3)cc1 (stereo not given) | 24 | 0 | 0 | 0 | 0 | 0
Clc1cccc(C[n+]2cc(-c3ccccc3)n3c2CCC3)c1 | 19.3 | 0 | 0 | 0 | 0 | 0
COc1ccc(CC(=O)Nc2nc(-c3cc(OC)ccc3OC)cs2)cc1 | 0 | 0 | 0 | 0 | - | -
COc1cc2c(cc1OC)C(C(=O)O)C(c1ccc3c(c1)OCO3)N(C)C2=O (stereo not given) | 0 | - | 0 | 0 | - | -
CCOC(=O)[C@]12CCCCC/C=C\1N(Cc1ccc(OC)cc1)C(=O)[C@H]2CC(=O)NCCc1ccccc1OC | 0 | - | 0 | 0 | - | -
O=C(Nc1ccccc1Oc1ccccc1)c1cc([N+](=O)[O-])ccc1Cl | 23.1 | 0 | 0 | 0 | 0 | 0
COc1cccc(-c2csc(N3CCN(C(=S)Nc4ccccc4)CC3)n2)c1 | 19.2 | 0 | 0 | 0 | 0 | 0
CCOc1ccc(NC(=S)NC(=O)c2c(Cl)cnn2CC)c([N+](=O)[O-])c1 | 22 | 0 | 0 | 0 | 20 | 0
NC(=S)N/N=C/c1cc([N+](=O)[O-])ccc1Cl | 20 | 0 | 0 | 0 | 0 | 0
O=S(=O)(Nc1nc2ccccc2s1)c1ccc(Cl)s1 | 0 | 0 | 0 | 0 | - | -
COC(=O)C[C@H]1CC[C@@H]2[C@@H](COc3ccc(NC(=O)c4ccccc4)cc3C(=O)N2C)O1 | 0 | - | 0 | 0 | - | -
Cc1ccc(C(=O)NC(=S)NNC(=O)c2ccccc2O)cc1 | 32 | 0 | 0 | 0 | 37 | 0 | 535nm interf DR=0
c1ccc2c(c1)OCc1nccn1-2 | 0 | - | 0 | 0 | - | -
[O-]C1=N/[N+](=C/c2ccccc2)CC1 | 0 | 0 | 0 | 0 | - | -
CCCCOc1cc(NCc2ccccc2)c2ncn(C(C)C)c2c1 | 21 | 0 | 0 | 0 | 0 | 0
Oc1c(Cl)cc(Cl)cc1/C=N/NC(=S)NC1CC2C=CC1C2 (stereo not given) | 44.7 | 0 | 0 | 0 | 60.7 | 14.2
COc1ccc(NC(=O)CNc2cc(S(=O)(=O)N3CCOCC3)ccc2NCC2CCCO2)cc1 (stereo not given) | 0 | 0 | 0 | 0 | - | -
C/C(=N\NC(=S)NCCc1ccccc1)c1ccc(O)cc1O | 33 | 0 | 0 | 0 | 40 | 0 | 535nm interf DR=0
COC(=O)[C@]12CCCCC=C1N(Cc1ccc(OC)cc1)C(=O)[C@@H]2CC(=O)NCCc1ccccc1OC | 0 | - | 0 | 0 | - | -
NC(c1ccccc1)c1csc(NC(=O)NCCc2ccccc2)n1 (stereo not given) | 25 | 0 | 0 | 0 | 0 | 0
FC(F)(F)c1cccc(N2CCN(C3CC4CCC3C4)CC2)c1 (stereo not given) | 20 | 0 | 0 | 0 | 0 | 0
SMILES | HGIII-sPLA2 inh | TbMetRS inhib | PLC-beta3 inh | PLC-gamma1 inh | hGIII sPLA2 conf | BODIPY interf | others
Cc1ccccc1-c1nn[nH]n1 | 0 | 0 | 0 | 0 | - | -
CCC1CCC2(CC1)NC(=O)N(CC(=O)Nc1cccc(S(=O)(=O)N(C)c3ccccc3)c1)C2=O (stereo not given) | 0 | 0 | 0 | 0 | - | -
NC(=O)c1ccc(NC(=O)COc2ccc(-n3cnnn3)cc2)cc1 | 0 | 0 | 0 | 0 | - | -
Cc1cccc(NC(=O)c2cc(-c3cc(C)ccc3O)n[nH]2)c1 | 0 | 0 | 0 | 0 | - | -
Cc1onc(-c2ccccc2)c1C(=O)NCC1CCN(C(=O)C(=O)c2cccs2)CC1 | 0 | - | 0 | 0 | - | -
COc1cccc(OC)c1C(=O)NCCc1ccccc1 | 21 | 0 | 0 | 0 | 0 | 0
CC(C)(C)c1ccc(C(=O)NCC(=O)NNC(=O)c2ccccc2O)cc1 | 21 | 0 | 0 | 0 | 0 | 0
Cc1ccnc(NC(=O)c2ccc(Cl)c(NC(=O)CCc3ccccc3)c2)c1 | 0 | - | 0 | 0 | - | -
O=C(Nc1nc2ccccc2[nH]1)c1cc(F)cc(F)c1 | 24 | 0 | 0 | 0 | 21 | 0
Oc1ccccc1/C=N/NC(=S)NCCc1ccccc1 | 20 | 0 | 0 | 0 | 21 | 7.3
O=C(NCc1ccccc1)c1ccc(Cl)c(S(=O)(=O)N2CCCC2)c1 | 0 | 0 | 0 | 0 | - | -
CCCCCCCCN1C(=O)[C@@H](CC(=O)N2CCCC2)C[C@@]2(C(=O)OC)C1=C[C@H](COCc1ccccc1)O[C@@H]2C | 0 | - | 0 | 0 | - | -
Clc1ccc(-n2c(SCc3cccc4ccccc34)nnc2-c2cccnc2)cc1 | 0 | - | 0 | 0 | - | -
CCOC(=O)NC(=O)C(=CNc1ccccc1OC)C(=O)NC(=O)OCC | 21 | 0 | 0 | 0 | 0 | 0
COc1ccc(/C=N/NC(=S)NCc2ccccc2)cc1OC | 24 | 0 | 0 | 0 | 0 | 0
N#Cc1ccc(C(=O)Nc2nc3ccccc3[nH]2)cc1 | 23 | 0 | 0 | 0 | 0 | 0
CCO[C@@H]1OC(C(=O)NCc2nc3ccccc3[nH]2)=C[C@H](C)[C@H]1CCCO | 0 | 0 | 0 | 0 | - | -
COC(=O)C[C@H]1CC[C@@H]2[C@@H](COc3ccc(NC(=O)c4ccno4)cc3C(=O)N2C)O1 | 20.1 | - | 0 | 0 | 0 | 0
O=C(NCCS(=O)(=O)NCc1ccccc1)c1ccccc1 | 19.4 | 0 | 0 | 0 | 0 | 0
CN(CCC#N)C(=O)COC(=O)/C=C/c1cccs1 | 19.8 | 0 | 0 | 0 | 0 | 0
CCn1c2ccccc2c2cc(NC(=O)c3ccc(Br)o3)ccc21 | 21 | 0 | 0 | 0 | 0 | 0
CS(=O)(=O)c1ccc(NC(=O)c2cccc(-n3cnnn3)c2)cc1 | 0 | 0 | 0 | 0 | - | -
Cc1ccc(S(=O)(=O)NCCC(=O)N2CC(C)OC(C)C2)cc1 (stereo not given) | 22 | 0 | 0 | 0 | 0 | 0
O=C(N[C@@H](Cc1ccccc1)C(=O)N1CCC2CCN(S(=O)(=O)c3ccccc3)CC21)[C@@H]1CCCN1 (stereo not given in full) | 0 | - | 0 | 0 | - | -
O=C(NNc1nc(-c2ccccc2)cs1)c1ccc(F)cc1 | 36 | 0 | 0 | 0 | 46 | 11
N#Cc1cccc(NC(=O)OC2CC3CC2[C@H]2CCCCN2[C@H]3Cc2ccccc2)c1 (stereo not given in full) | 0 | - | 0 | 0 | - | -
C=CCS/C(N)=N\N=C\c1cc(Br)cc([N+](=O)[O-])c1O | 38.1 | 0 | 0 | 0 | 29.8 | 0 | 535nm interf DR=0
CCOC1(c2ccccc2)OC(=O)c2ccccc21 (stereo not given) | 22 | 0 | 0 | 0 | 0 | 0
O=C(CCc1ccccc1)Nc1ccccc1[N+](=O)[O-] | 0 | 0 | 0 | 0 | - | -
